Test results from ChEMBL document CHEMBL1124957, “6-Benzoxazinylpyridazin-3-ones: potent, long-acting positive inotrope and peripheral vasodilator agents” (J Med Chem, 1990).

Tests used:
Canis familiaris [1] = test: Heart rate in dog following 1.875 mg/kg i.v. administration.; format: functional, Canis lupus familiaris; settings: route intravenous
Procedure, shortened: (§1)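 Anesthetized adult mongrel dogs (sodium pentobarbital 45 mg/kg ip), artificially respired; MAP from cannulated femoral artery, infusion into femoral vein. Dopamine standard (10–15 μg/kg/min, 3 min) checked inotropic responsiveness. Compounds dissolved in DMF, diluted to 10% final in saline; stepwise 3–4 increasing doses, each infused over 5 min after prior peak. CF, MAP, HR expressed as % change from predrug control vs cumulative dose.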

Canis familiaris [2] = test: Mean arterial blood pressure in dog following 1.875 mg/kg i.v. administration.; format: functional, Canis lupus familiaris; settings: route intravenous; procedure, shortened: as §1
Canis familiaris [3] = test: Myocardial contractile force (CF) in dog after intravenous dose of 1.875 mg/kg; format: functional, Canis lupus familiaris, Myocardium; procedure, shortened: as §1
Canis familiaris [4] = test: Effective dose required to increase the myocardial contractile force (CF) 50% above base line when administered intravenously.; format: functional; settings: Canis lupus familiaris, Myocardium, iv
Procedure, shortened: (§2)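 Dopamine standard (10–15 μg/kg/min, 3 min) checked inotropic responsiveness. Compounds dissolved in DMF, diluted to 10% final in saline; stepwise 3–4 increasing doses, each infused over 5 min after prior peak. CF, MAP, HR expressed as % change from predrug control vs cumulative dose.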

[5] = biological target: phosphodiesterase fraction III (Canis familiaris); test: Inhibition of cardiac phosphodiesterase-3 isolated from canine heart.
Canis familiaris [6] = test: Heart rate (HR) in dog after intravenous dose of 0.470 mg/kg; format: functional, Canis lupus familiaris; settings: dose 0.47 mg/kg; procedure, shortened: as §1
Canis familiaris [7] = test: Mean arterial blood pressure (MAP) in dog after intravenous dose of 0.470 mg/kg; format: functional, Canis lupus familiaris; design: unit: % change from predrug control; settings: dose 0.47 mg/kg; procedure, shortened: as §1
Canis familiaris [8] = test: Myocardial contractile force (CF) in dog after intravenous dose of 0.470 mg/kg; format: functional, Canis lupus familiaris, Myocardium; settings: dose 0.47 mg/kg; procedure, shortened: as §1
Canis familiaris [9] = test: Heart rate (HR) in dog after intravenous dose of 0.075 mg/kg; format: functional, Canis lupus familiaris; procedure, shortened: as §2
Canis familiaris [10] = test: Mean arterial blood pressure (MAP) in dog after intravenous dose of 0.075 mg/kg; format: functional, Canis lupus familiaris; procedure, shortened: as §2
Canis familiaris [11] = test: Myocardial contractile force (CF) in dog after intravenous dose of 0.075 mg/kg; format: functional, Canis lupus familiaris, Myocardium; procedure, shortened: as §2
Canis familiaris [12] = test: Intravenous dose required to increase contractile force (inotropic effect) by 50%; format: functional; settings: Canis lupus familiaris; procedure, shortened: as §1
Canis familiaris [13] = organism: Canis familiaris; test: Inotropic and enzyme inhibition effect on heart rate (HR); format: functional, Canis lupus familiaris
Canis familiaris [14] = test: Percent change in activity 8 hr after peroral administration in conscious dog at 0.10 mg/kg; format: functional, Canis lupus familiaris; settings: dose 0.1 mg/kg; route oral
Procedure, shortened: (§3)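 Conscious dogs, instrumented earlier with an LV Konigsberg pressure transducer through a left thoracotomy, with ≥1 week recovery and trained to lie quietly. LV dP/dtmax derived as the contractility index; baseline MAP, HR, dP/dtmax taken first. Compound suspended in 0.1% methylcellulose (10 mL) and given by gavage through a gastric tube. Response recorded as % change, also at 8 h.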

Canis familiaris [15] = test: Percent change in activity 8 hr after peroral administration in conscious dog at 0.30 mg/kg; format: functional, Canis lupus familiaris; settings: dose 0.3 mg/kg; route oral; procedure, shortened: as §3
[16] = Index of contractility was determined as the ratio of % of dP/dtmax in conscious dog after (po) administration of 0.10 mg/kg; format: functional; settings: dose 0.1 mg/kg; procedure, shortened: as §3
[17] = Index of contractility was determined as the ratio of % of dP/dtmax in conscious dog after (po) administration of 0.30 mg/kg; format: functional; settings: dose 0.3 mg/kg; procedure, shortened: as §3
[18] = Index of contractility was determined as the ratio of % of dP/dtmax in conscious dog after (po) administration of a dose of 0.01 mg/kg; format: functional; procedure, shortened: as §3
Canis familiaris [19] = test: Mean arterial blood pressure (MAP) in dog after intravenous dose of 0.188 mg/kg; format: functional, Canis lupus familiaris; procedure, shortened: as §1
Canis familiaris [20] = test: Heart rate (HR) in dog after intravenous dose of 0.188 mg/kg; format: functional, Canis lupus familiaris; procedure, shortened: as §1
Canis familiaris [21] = test: Myocardial contractile force (CF) in dog after intravenous dose of 0.188 mg/kg; format: functional, Canis lupus familiaris, Myocardium; procedure, shortened: as §1
Canis familiaris [22] = test: Heart rate (HR) in dog after intravenous dose of 0.010 mg/kg; format: functional, Canis lupus familiaris; settings: dose 0.075 mg/kg, in the assay text read “0.075 mg/kg” for “0.010 mg/kg”; procedure, shortened: as §1
Canis familiaris [23] = test: Mean arterial blood pressure (MAP) in dog after intravenous dose of 0.100 mg/kg; format: functional, Canis lupus familiaris; settings: dose 0.1 mg/kg; procedure, shortened: as §1
Canis familiaris [24] = test: Heart rate (HR) in dog after intravenous dose of 0.100 mg/kg; format: functional, Canis lupus familiaris; settings: dose 0.1 mg/kg; procedure, shortened: as §1
Canis familiaris [25] = test: Myocardial contractile force (CF) in dog after intravenous dose of 0.100 mg/kg; format: functional, Canis lupus familiaris, Myocardium; settings: dose 0.1 mg/kg; procedure, shortened: as §1

Row | Compound | Activity (Canis familiaris [1]) | Activity (Canis familiaris [2]) | Activity (Canis familiaris [3]) | ED50 (Canis familiaris [4]) | IC50 [5] | further results
1 | CS(=O)(=O)N1CCOc2ccc(C3=NNC(=O)CC3)cc21 | 24 | -14 | 76 | 1.33 mg/kg | 9.5 µM | –
2 | CC(=O)N1CCOc2ccc(C3=NNC(=O)CC3)cc21 | 20 | -14 | 121 | 0.37 mg/kg | 100 µM | –
3 | O=C1CCC(c2ccc3c(c2)NCCO3)=NN1 | 15 | -17 | 105 | 0.62 mg/kg | 50 µM | –
4 | CC1CC(=O)NN=C1c1ccc2c(c1)NCCO2 (centres undefined) | – | – | – | 0.056 mg/kg | 6 µM | Activity (Canis familiaris [6]): 44; Activity (Canis familiaris [7]): -11; Activity (Canis familiaris [8]): 149
5 | Cc1cc(C2=NNC(=O)CC2C)c2c(c1)N(C)C(=O)CO2 (centres undefined) | 19 | -17 | 98 | 0.75 mg/kg | 7.5 µM | –
6 | CC1CC(=O)NN=C1c1ccc2c(c1)OC(C)C(=O)N2 (centres undefined) | – | – | – | 0.0054 mg/kg | 4 µM | Activity (Canis familiaris [9]): 23; Activity (Canis familiaris [10]): -17; Activity (Canis familiaris [11]): 154
7 | CC1CC(=O)NN=C1c1ccc2c(c1)NC(=O)C(C)O2 (centres undefined) | – | – | – | 0.07 mg/kg | 5 µM | Activity (Canis familiaris [6]): 18; Activity (Canis familiaris [7]): -10; Activity (Canis familiaris [8]): 157
8 | CC1CC(=O)NN=C1c1ccc2c(c1)N(S(C)(=O)=O)CCO2 (centres undefined) | – | – | – | 0.148 mg/kg | 4 µM | Activity (Canis familiaris [6]): 17; Activity (Canis familiaris [7]): -1; Activity (Canis familiaris [8]): 99
9 | CC1CC(=O)NN=C1c1ccc2c(c1)OC(C)(C)C(=O)N2 (centres undefined) | – | – | – | 0.0162 mg/kg | 4 µM | Activity (Canis familiaris [9]): 16; Activity (Canis familiaris [10]): -28; Activity (Canis familiaris [11]): 82
10 | CN1C(=O)C(C)(C)Oc2ccc(C3=NNC(=O)CC3)cc21 | 8 | -12 | 125 | – | 36 µM | ED50 (Canis familiaris [12]): 0.8 mg/kg
11 | CC1CC(=O)NN=C1c1ccc2c(c1)N(C1CCCC1)C(=O)C(C)O2 (centres undefined) | 7 | -5 | 36 | > 1.88 mg/kg | 8 µM | –
12 | Cc1cc2c(c(C3=NNC(=O)CC3C)c1)OCC(=O)N2 (centres undefined) | 8 | -15 | 51 | 1.8 mg/kg | 28 µM | –
13 | CC1CC(=O)NN=C1c1ccc2c(c1)OC(C)(C)C(=O)N2C (centres undefined) | – | – | – | 0.0217 mg/kg | 6 µM | Activity (Canis familiaris [9]): 19; Activity (Canis familiaris [10]): -14; Activity (Canis familiaris [11]): 85
14 | Cc1cc(C2=NNC(=O)CC2)c2c(c1)N(C)C(=O)CO2 | – | – | – | 0.258 mg/kg | 26 µM | Activity (Canis familiaris [7]): 1; Activity (Canis familiaris [13]): 9; Activity (Canis familiaris [8]): 73
15 | Cc1cc2c(c(C3=NNC(=O)CC3)c1)OCC(=O)N2 | 2 | -12 | 32 | > 1.88 mg/kg | 31 µM | –
16 | CC(=O)N1CCOc2ccc(C3=NNC(=O)CC3C)cc21 (centres undefined) | – | – | – | 0.056 mg/kg | 30 µM | Activity (Canis familiaris [6]): 35; Activity (Canis familiaris [7]): -31; Activity (Canis familiaris [8]): 135

Row | Compound | Activity (Canis familiaris [1]) | Activity (Canis familiaris [2]) | Activity (Canis familiaris [3]) | ED50 (Canis familiaris [4]) | IC50 [5] | further results
17 | CC1CC(=O)NN=C1c1ccc2c(c1)NC(=O)CO2 (centres undefined) | – | – | – | 0.077 mg/kg | 2 µM | Activity (Canis familiaris [6]): 26; Activity (Canis familiaris [7]): -14
18 | CN1N=C(c2ccc3c(c2)N(S(C)(=O)=O)CCO3)CCC1=O | 12 | 0 | 26 | > 1.88 mg/kg | 100 µM | –
19 | CC1Oc2ccc(C3=NNC(=O)CC3)cc2NC1=O (centres undefined) | 24 | – | – | 0.49 mg/kg | 14 µM | –
20 | Cc1cc2c(cc1C1=NNC(=O)CC1C)NC(=O)CO2 (centres undefined) | – | – | – | 0.137 mg/kg | 20 µM | Activity (Canis familiaris [6]): 20; Activity (Canis familiaris [7]): -4
21 | CCCCCN1N=C(c2ccc3c(c2)N(S(C)(=O)=O)CCO3)CCC1=O | -2 | -6 | 22 | > 1.88 mg/kg | 50 µM | –
22 | CC1CC(=O)NN=C1c1ccc2c(c1)N(C(C)C)C(=O)C(C)O2 (centres undefined) | 8 | -16 | 83 | 0.47 mg/kg | 5 µM | –
23 | CS(=O)(=O)N1CCOc2ccc(C3=NN(c4ccccc4)C(=O)CC3)cc21 | 6 | 9 | 30 | > 1.88 mg/kg | 200 µM | –
24 | CN1C(=O)COc2ccc(C3=NNC(=O)CC3)cc21 | – | – | – | 0.279 mg/kg | 18 µM | Activity (Canis familiaris [6]): 13; Activity (Canis familiaris [7]): -4
25 | CC1(C)Oc2ccc(C3=NNC(=O)CC3)cc2NC1=O | 14 | -6 | 113 | 0.65 mg/kg | 23 µM | –
26 | O=C1CCC(c2ccc3c(c2)NC(=O)CO3)=NN1 | 9 | – | – | 0.7 mg/kg | 630 µM | –
27 | C=CCN1N=C(c2ccc3c(c2)N(S(C)(=O)=O)CCO3)CCC1=O | 10 | 4 | 37 | > 1.88 mg/kg | – | –
28 | CC1CC(=O)NN=C1c1ccc2c(c1)N(C)C(=O)C(C)O2 (centres undefined) | – | – | – | 0.068 mg/kg | 6 µM | Activity (Canis familiaris [6]): 36; Activity (Canis familiaris [7]): -15
29 | CC1CC(=O)NN=C1c1ccc2c(c1)OCC(=O)N2 (centres undefined) [BEMORADAN] | – | – | – | 0.0054 mg/kg | 0.3 µM | Activity (Canis familiaris [9]): 25; Activity (Canis familiaris [10]): -21; Change (Canis familiaris [14]): 31%; Change (Canis familiaris [15]): 65%; Activity (Canis familiaris [11]): 127; Ratio [16]: 85%; Ratio [17]: 130%; Ratio [18]: 43%
30 | O=C1CCC(c2ccc(-n3ccnc3)cc2)=NN1 [IMAZODAN] | – | – | – | 0.0822 mg/kg | – | Activity (Canis familiaris [19]): -4; Activity (Canis familiaris [20]): 8; Activity (Canis familiaris [21]): 77
31 | CC1(C)C(=O)Nc2ccc(C3=NNC(=O)CC3)cc21 [INDOLIDAN] | – | – | – | 0.0084 mg/kg | 7 µM | Activity (Canis familiaris [22]): 32; Activity (Canis familiaris [10]): -27; Activity (Canis familiaris [11]): 110
32 | Cc1[nH]c(=O)c(C#N)cc1-c1ccncc1 [MILRINONE] | – | – | – | 0.022 mg/kg | – | Activity (Canis familiaris [23]): -13; Activity (Canis familiaris [24]): 15; Activity (Canis familiaris [25]): 105
